Experimental data reported in ChEMBL document CHEMBL1151428, “Capability of 11 antipneumococcal antibiotics to select for resistance by multistep and single-step methodologies” (2007).

Assays:
Format in all cases: functional
Streptococcus pneumoniae [1] = assay: Antimicrobial activity against drug-resistant Streptococcus pneumoniae isolate 3413 after 30 passages with Telithromycin measured after 10 antibiotic-free subculture by multi-step resistance selection technique
Procedure, shortened: (§1)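 Mutants selected by daily broth passage in subinhibitory drug in cation-adjusted Mueller-Hinton broth with 5% lysed horse blood. Stability was tested by 10 daily passages on blood agar without antibiotic, then macrodilution MIC.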

Streptococcus pneumoniae [2] = assay: Antimicrobial activity against drug-resistant Streptococcus pneumoniae isolate 1077 after 29 passages with azithromycin measured after 10 antibiotic-free subculture by multi-step resistance selection technique; procedure, shortened: as §1
Streptococcus pneumoniae [3] = assay: Antimicrobial activity against drug-resistant Streptococcus pneumoniae isolate 1635 after 14 passages with clindamycin measured after 10 antibiotic-free subculture by multi-step resistance selection technique
Streptococcus pneumoniae [4] = assay: Antimicrobial activity against drug-resistant Streptococcus pneumoniae isolate 3243 after 41 passages with clarithromycin measured after 10 antibiotic-free subculture by multi-step resistance selection technique
Streptococcus pneumoniae [5] = assay: Antimicrobial activity against drug-resistant Streptococcus pneumoniae isolate 1077 after 49 passages by multi-step resistance selection technique
Procedure, shortened: (§2)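 Daily serial passage in subinhibitory drug levels in 1 ml cation-adjusted Mueller-Hinton broth with 5% lysed horse blood; fresh broth for tigecycline. Each day, 10 μl were taken from the tube one to two dilutions below the MIC whose turbidity matched the growth control, and used to set the next MIC. […] MIC by macrodilution.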

Streptococcus pneumoniae [6] = assay: Antimicrobial activity against drug-resistant Streptococcus pneumoniae isolate 2527 after 20 passages with azithromycin measured after 10 antibiotic-free subculture by multi-step resistance selection technique; procedure, shortened: as §1
Streptococcus pneumoniae [7] = assay: Antimicrobial activity against drug-resistant Streptococcus pneumoniae isolate 3274 after 48 passages with Telithromycin measured after 10 antibiotic-free subculture by multi-step resistance selection technique; procedure, shortened: as §1
Streptococcus pneumoniae [8] = assay: Antimicrobial activity against drug-resistant Streptococcus pneumoniae isolate 24 after 14 passages with Telithromycin measured after 10 antibiotic-free subculture by multi-step resistance selection technique; procedure, shortened: as §1
Streptococcus pneumoniae [9] = assay: Antimicrobial activity against drug-resistant Streptococcus pneumoniae isolate 3676 after 44 passages with clarithromycin measured after 10 antibiotic-free subculture by multi-step resistance selection technique
Streptococcus pneumoniae [10] = assay: Antimicrobial activity against drug-resistant Streptococcus pneumoniae isolate 3009 by NCCLS M7-A7 method
Streptococcus pneumoniae [11] = assay: Antimicrobial activity against drug-resistant Streptococcus pneumoniae isolate 3243 after 29 passages with Telithromycin measured after 10 antibiotic-free subculture by multi-step resistance selection technique; procedure, shortened: as §1
Streptococcus pneumoniae [12] = assay: Antimicrobial activity against drug-resistant Streptococcus pneumoniae isolate 1077 after 15 passages with Telithromycin measured after 10 antibiotic-free subculture by multi-step resistance selection technique; procedure, shortened: as §1
Streptococcus pneumoniae [13] = assay: Antimicrobial activity against drug-resistant Streptococcus pneumoniae isolate 3676 after 14 passages with Telithromycin measured after 10 antibiotic-free subculture by multi-step resistance selection technique
Streptococcus pneumoniae [14] = assay: Antimicrobial activity against drug-resistant Streptococcus pneumoniae isolate 3274 by NCCLS M7-A7 method
Streptococcus pneumoniae [15] = assay: Antimicrobial activity against drug-resistant Streptococcus pneumoniae isolate 2527 by NCCLS M7-A7 method
Streptococcus pneumoniae [16] = assay: Antimicrobial activity against drug-resistant Streptococcus pneumoniae isolate 3009 after 21 passages with gemifloxacin measured after 10 antibiotic-free subculture by multi-step resistance selection technique; procedure, shortened: as §1
Streptococcus pneumoniae [17] = assay: Antimicrobial activity against drug-resistant Streptococcus pneumoniae isolate 1635 by NCCLS M7-A7 method
Streptococcus pneumoniae [18] = assay: Antimicrobial activity against drug-resistant Streptococcus pneumoniae isolate 3274 after 50 passages by multi-step resistance selection technique
Procedure, shortened: (§3)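 Daily serial passage in subinhibitory drug levels in 1 ml cation-adjusted Mueller-Hinton broth with 5% lysed horse blood; fresh broth for tigecycline. Each day, 10 μl were taken from the tube one to two dilutions below the MIC whose turbidity matched the growth control, and used to set the next MIC. MIC by macrodilution.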

Streptococcus pneumoniae [19] = assay: Antimicrobial activity against drug-resistant Streptococcus pneumoniae isolate 1076 by NCCLS M7-A7 method
Streptococcus pneumoniae [20] = assay: Antimicrobial activity against drug-resistant Streptococcus pneumoniae isolate 3009 after 50 passages by multi-step resistance selection technique; procedure, shortened: as §2
Streptococcus pneumoniae [21] = assay: Antimicrobial activity against drug-resistant Streptococcus pneumoniae isolate 1077 after 49 passages with clindamycin measured after 10 antibiotic-free subculture by multi-step resistance selection technique
Streptococcus pneumoniae [22] = assay: Antimicrobial activity against drug-resistant Streptococcus pneumoniae isolate 3665 after 38 passages with moxifloxacin measured after 10 antibiotic-free subculture by multi-step resistance selection technique
Streptococcus pneumoniae [23] = assay: Antimicrobial activity against drug-resistant Streptococcus pneumoniae isolate 2527 after 14 passages with gemifloxacin measured after 10 antibiotic-free subculture by multi-step resistance selection technique; procedure, shortened: as §1
Streptococcus pneumoniae [24] = assay: Antimicrobial activity against drug-resistant Streptococcus pneumoniae isolate 3243 after 33 passages with azithromycin measured after 10 antibiotic-free subculture by multi-step resistance selection technique; procedure, shortened: as §1
Streptococcus pneumoniae [25] = assay: Antimicrobial activity against drug-resistant Streptococcus pneumoniae isolate 3413 by NCCLS M7-A7 method
Streptococcus pneumoniae [26] = assay: Antimicrobial activity against drug-resistant Streptococcus pneumoniae isolate 1076 after 14 passages with Telithromycin measured after 10 antibiotic-free subculture by multi-step resistance selection technique; procedure, shortened: as §1
Streptococcus pneumoniae [27] = assay: Antimicrobial activity against drug-resistant Streptococcus pneumoniae isolate 3676 after 50 passages by multi-step resistance selection technique
Procedure, shortened: (§4)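 Daily serial passage in broth at subinhibitory drug levels: 1 ml cation-adjusted Mueller-Hinton broth with 5% lysed horse blood; fresh broth for tigecycline. Each day 10 μl inoculum taken from the tube one to two dilutions below MIC matching growth-control turbidity, used to set next MIC. Continued until ≥8-fold MIC rise, minimum 14, maximum 50 passages; MIC read by macrodilution.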

Streptococcus pneumoniae [28] = assay: Antimicrobial activity against drug-resistant Streptococcus pneumoniae isolate 2527 after 50 passages by multi-step resistance selection technique; procedure, shortened: as §2
Streptococcus pneumoniae [29] = assay: Antimicrobial activity against drug-resistant Streptococcus pneumoniae isolate 1635 after 49 passages with clarithromycin measured after 10 antibiotic-free subculture by multi-step resistance selection technique
Streptococcus pneumoniae [30] = assay: Antimicrobial activity against drug-resistant Streptococcus pneumoniae isolate 1635 after 14 passages by multi-step resistance selection technique; procedure, shortened: as §2
Streptococcus pneumoniae [31] = assay: Antimicrobial activity against drug-resistant Streptococcus pneumoniae isolate 1077 by NCCLS M7-A7 method
Streptococcus pneumoniae [32] = assay: Antimicrobial activity against drug-resistant Streptococcus pneumoniae isolate 3009 after 19 passages with moxifloxacin measured after 10 antibiotic-free subculture by multi-step resistance selection technique; procedure, shortened: as §1
Streptococcus pneumoniae [33] = assay: Antimicrobial activity against drug-resistant Streptococcus pneumoniae isolate 3676 by NCCLS M7-A7 method
Streptococcus pneumoniae [34] = assay: Antimicrobial activity against drug-resistant Streptococcus pneumoniae isolate 3665 by NCCLS M7-A7 method
Streptococcus pneumoniae [35] = assay: Antimicrobial activity against drug-resistant Streptococcus pneumoniae isolate 24 by NCCLS M7-A7 method
Streptococcus pneumoniae [36] = assay: Antimicrobial activity against drug-resistant Streptococcus pneumoniae isolate 3665 after 26 passages with clarithromycin measured after 10 antibiotic-free subculture by multi-step resistance selection technique
Streptococcus pneumoniae [37] = assay: Antimicrobial activity against drug-resistant Streptococcus pneumoniae isolate 3009 after 18 passages with levofloxacin measured after 10 antibiotic-free subculture by multi-step resistance selection technique; procedure, shortened: as §1
Streptococcus pneumoniae [38] = assay: Antimicrobial activity against drug-resistant Streptococcus pneumoniae isolate 3665 after 14 passages with Telithromycin measured after 10 antibiotic-free subculture by multi-step resistance selection technique
Streptococcus pneumoniae [39] = assay: Antimicrobial activity against drug-resistant Streptococcus pneumoniae isolate 1635 after 14 passages with azithromycin measured after 10 antibiotic-free subculture by multi-step resistance selection technique; procedure, shortened: as §1
Streptococcus pneumoniae [40] = assay: Antimicrobial activity against drug-resistant Streptococcus pneumoniae isolate 3665 after 50 passages by multi-step resistance selection technique; procedure, shortened: as §4
Streptococcus pneumoniae [41] = assay: Antimicrobial activity against drug-resistant Streptococcus pneumoniae isolate 24 after 50 passages with moxifloxacin measured after 10 antibiotic-free subculture by multi-step resistance selection technique; procedure, shortened: as §1
Streptococcus pneumoniae [42] = assay: Antimicrobial activity against drug-resistant Streptococcus pneumoniae isolate 3243 by NCCLS M7-A7 method
Streptococcus pneumoniae [43] = assay: Antimicrobial activity against drug-resistant Streptococcus pneumoniae isolate 37 by NCCLS M7-A7 method
Streptococcus pneumoniae [44] = assay: Antimicrobial activity against drug-resistant Streptococcus pneumoniae isolate 37 after 14 passages with Telithromycin measured after 10 antibiotic-free subculture by multi-step resistance selection technique
Streptococcus pneumoniae [45] = assay: Antimicrobial activity against drug-resistant Streptococcus pneumoniae isolate 3243 after 20 passages with moxifloxacin measured after 10 antibiotic-free subculture by multi-step resistance selection technique; procedure, shortened: as §1
Streptococcus pneumoniae [46] = assay: Antimicrobial activity against drug-resistant Streptococcus pneumoniae isolate 3676 after 50 passages with moxifloxacin measured after 10 antibiotic-free subculture by multi-step resistance selection technique
Streptococcus pneumoniae [47] = assay: Antimicrobial activity against drug-resistant Streptococcus pneumoniae isolate 3243 after 50 passages by multi-step resistance selection technique; procedure, shortened: as §2
Streptococcus pneumoniae [48] = assay: Antimicrobial activity against drug-resistant Streptococcus pneumoniae isolate 3413 after 50 passages by multi-step resistance selection technique; procedure, shortened: as §3
Streptococcus pneumoniae [49] = assay: Antimicrobial activity against drug-resistant Streptococcus pneumoniae isolate 1076 after 35 passages with moxifloxacin measured after 10 antibiotic-free subculture by multi-step resistance selection technique; procedure, shortened: as §1
Streptococcus pneumoniae [50] = assay: Antimicrobial activity against drug-resistant Streptococcus pneumoniae isolate 3009 after 25 passages with clarithromycin measured after 10 antibiotic-free subculture by multi-step resistance selection technique
Streptococcus pneumoniae [51] = assay: Antimicrobial activity against drug-resistant Streptococcus pneumoniae isolate 1076 after 35 passages by multi-step resistance selection technique; procedure, shortened: as §2
Streptococcus pneumoniae [52] = assay: Antimicrobial activity against drug-resistant Streptococcus pneumoniae isolate 3665 after 38 passages by multi-step resistance selection technique; procedure, shortened: as §4
Streptococcus pneumoniae [53] = assay: Antimicrobial activity against drug-resistant Streptococcus pneumoniae isolate 3243 after 20 passages by multi-step resistance selection technique; procedure, shortened: as §2
Streptococcus pneumoniae [54] = assay: Antimicrobial activity against drug-resistant Streptococcus pneumoniae isolate 3009 after 19 passages by multi-step resistance selection technique; procedure, shortened: as §2

Measured: MIC

CCC[C@@H]1C[C@@H](C(=O)N[C@@H]([C@H]2O[C@H](SC)[C@H](O)[C@@H](O)[C@H]2O)[C@H](C)Cl)N(C)C1 [CLINDAMYCIN]
8 µg/mL: Streptococcus pneumoniae [12] | Streptococcus pneumoniae [21]
64 µg/mL: Streptococcus pneumoniae [19]
0.5 µg/mL: Streptococcus pneumoniae [16] | Streptococcus pneumoniae [32] | Streptococcus pneumoniae [37]
0.06 µg/mL: Streptococcus pneumoniae [1] | Streptococcus pneumoniae [6] | Streptococcus pneumoniae [9] | Streptococcus pneumoniae [17]
0.25 µg/mL: Streptococcus pneumoniae [29]
4 µg/mL: Streptococcus pneumoniae [2] | Streptococcus pneumoniae [5]
2 µg/mL: Streptococcus pneumoniae [20]
> 64 µg/mL: Streptococcus pneumoniae [3] | Streptococcus pneumoniae [8] | Streptococcus pneumoniae [26] | Streptococcus pneumoniae [30] | Streptococcus pneumoniae [35] | Streptococcus pneumoniae [41] | Streptococcus pneumoniae [43] | Streptococcus pneumoniae [44] | Streptococcus pneumoniae [49]
0.016 µg/mL: Streptococcus pneumoniae [7] | Streptococcus pneumoniae [14] | Streptococcus pneumoniae [23] | Streptococcus pneumoniae [24] | Streptococcus pneumoniae [25] | Streptococcus pneumoniae [27] | Streptococcus pneumoniae [28] | Streptococcus pneumoniae [31] | Streptococcus pneumoniae [34] | Streptococcus pneumoniae [42] | Streptococcus pneumoniae [45] | Streptococcus pneumoniae [46]
0.03 µg/mL: Streptococcus pneumoniae [11] | Streptococcus pneumoniae [13] | Streptococcus pneumoniae [22] | Streptococcus pneumoniae [33] | Streptococcus pneumoniae [36] | Streptococcus pneumoniae [38] | Streptococcus pneumoniae [39] | Streptococcus pneumoniae [40] | Streptococcus pneumoniae [47]
1 µg/mL: Streptococcus pneumoniae [4] | Streptococcus pneumoniae [10] | Streptococcus pneumoniae [50]
0.008 µg/mL: Streptococcus pneumoniae [15] | Streptococcus pneumoniae [18] | Streptococcus pneumoniae [48]

COc1c(N2C[C@@H]3CCCN[C@@H]3C2)c(F)cc2c(=O)c(C(=O)O)cn(C3CC3)c12 [MOXIFLOXACIN]
8 µg/mL: Streptococcus pneumoniae [51] | Streptococcus pneumoniae [23] | Streptococcus pneumoniae [27] | Streptococcus pneumoniae [28] | Streptococcus pneumoniae [46]
1 µg/mL: Streptococcus pneumoniae [19] | Streptococcus pneumoniae [22] | Streptococcus pneumoniae [26] | Streptococcus pneumoniae [52] | Streptococcus pneumoniae [53]
2 µg/mL: Streptococcus pneumoniae [15] | Streptococcus pneumoniae [16] | Streptococcus pneumoniae [54]
